# Measurements pooled from the literature.
# Each line is one published result; the experiments were not run side by side.
# PDE10A: cAMP and cAMP-inhibited cGMP 3',5'-cyclic phosphodiesterase 10A (PDE10A, Homo sapiens, UniProt Q9Y233)
# DRD3: D(3) dopamine receptor (DRD3, Homo sapiens, UniProt P35462)
# SLC6A3: Sodium-dependent dopamine transporter (SLC6A3, Homo sapiens, UniProt Q01959)
Structure (SMILES),target,assay,system,conditions,measurement,result
COc1cc2ncnc(Cc3cccc(-c4ccncc4)c3)c2cc1OC,PDE10A,"enzyme activity, inhibitor, FP",,0.1 µM,inhibition,57%
CCCCC(=O)Nc1ccc(-c2ccc3ncn(CCC)c(=O)c3c2)cn1,"Discoidin domain-containing receptor 2 (DDR2, Homo sapiens, UniProt Q16832)","binding, competition with immobilised ligand",,0.5 µM,remaining binding,100%
COc1ccc2nccc(Cc3cccc(-c4ccc(C(=O)O)cc4)c3)c2c1,PDE10A,"enzyme activity, inhibitor, FP",,0.1 µM,inhibition,11%
Cc1[nH]c(C)c(S(=O)(=O)Nc2ccc(Cl)c(Cl)c2Cl)c1C(=O)N1CCC(F)(F)C1,DRD3,"β-arrestin recruitment, agonist",,90 min,Emax,92%
CCOC(=O)[C@@]12C[C@@H]1[C@@H](n1cnc3c(NCCCCCc4ccccc4)nc(C#Cc4ccc(Cl)s4)nc31)[C@H](O)[C@@H]2O,SLC6A3,"transporter uptake, inhibitor, radiometric",HEK293,10 µM,inhibition,< 5%
Cc1[nH]c(C)c(S(=O)(=O)Nc2ccc(C(F)(F)F)c(Cl)c2)c1C(=O)N1CCCC1,DRD3,"β-arrestin recruitment, agonist",,90 min,Emax,92%
N#C[C@@]12C[C@@H]1[C@@H](n1cnc3c(Nc4ccc(Cl)c(Cl)c4)nc(I)nc31)[C@H](O)[C@@H]2O,SLC6A3,"ligand displacement, radioligand",,10 µM,inhibition,-9%
COc1cc2ncnc(Cc3cccc(-c4ccc(CO)cc4)c3)c2cc1OC,PDE10A,"enzyme activity, inhibitor, FP",,0.1 µM,inhibition,66%
Cc1[nH]c(C)c(S(=O)(=O)Nc2ccc(C(F)(F)F)c(Cl)c2)c1C(=O)NCC(F)(F)F,DRD3,"β-arrestin recruitment, agonist",,90 min,Emax,98%
COc1ccc2c(Cc3ccc(OC)c(OC)c3)ccnc2c1,PDE10A,"enzyme activity, inhibitor, FP",,0.1 µM,inhibition,33%
Cc1[nH]c(C)c(S(=O)(=O)Nc2ccc(C(F)(F)F)c(Cl)c2)c1C(=O)N1CCC(O)C1 (stereo not shown),DRD3,"β-arrestin recruitment, agonist",,90 min,Emax,89%
CCOC(=O)C12CC1C(n1ccc3c(NCCCc4ccccc4)nc(C#Cc4ccc(Cl)s4)nc31)C(O)C2O (stereo not shown),SLC6A3,"ligand displacement, radioligand",,10 µM,inhibition,61%
Cc1[nH]c(C)c(S(=O)(=O)Nc2ccc([N+](=O)[O-])c(Cl)c2)c1C(=O)N1CCC(F)(F)C1,DRD3,"β-arrestin recruitment, agonist",,90 min,Emax,101%
COc1ccc2oc(-c3ccc4nc(N)oc4c3)c/c(=N\c3ccccc3NC(=O)CCN)c2c1,"AP2-associated protein kinase 1 (AAK1, Homo sapiens, UniProt Q2M2I8)",binding,,1 µM,remaining binding,98%
COc1cc2ncnc(Cc3cccc(Cl)c3)c2cc1OC,PDE10A,"enzyme activity, inhibitor, FP",,0.1 µM,inhibition,68%
CCOC(=O)[C@@]12C[C@@H]1[C@@H](n1cnc3c(Nc4ccccc4)nc(I)nc31)[C@H](O)[C@@H]2O,SLC6A3,"ligand displacement, radioligand",,10 µM,inhibition,32%
C1=C/COCc2cc(ccc2OCCN2CCCC2)Nc2nccc(n2)-c2cccc(c2)COC/1,"Calcium/calmodulin-dependent protein kinase type IV (CAMK4, Homo sapiens, UniProt Q16566)",binding,,0.1 µM,remaining binding,100%
CCOC(=O)[C@@]12C[C@@H]1[C@@H](n1ccc3c(NCCCCc4ccccc4)nc(C#Cc4ccccc4)nc31)[C@H](O)[C@@H]2O,SLC6A3,"ligand displacement, radioligand",,10 µM,inhibition,66%
Cc1ccc(NS(=O)(=O)c2c(C)[nH]c(C)c2C(=O)N2CCC2)cc1Cl,DRD3,"β-arrestin recruitment, agonist",,90 min,Emax,96%
CCOC(=O)C12CC1C(n1ccc3c(NC4CC4)nc(C#Cc4ccccc4)nc31)C(O)C2O (stereo not shown),SLC6A3,"ligand displacement, radioligand",,10 µM,inhibition,-260%
Cc1cc(O)c(-c2ccc([C@@H](C)CN(C)C)cc2)c2c1[nH]c(=O)c1sccc12,"Cyclin-dependent kinase 12 (CDK12, Homo sapiens, UniProt Q9NYV4)","enzyme activity, inhibitor",,0.1 µM,inhibition,0.174%
Cc1[nH]c(C)c(S(=O)(=O)Nc2ccc(Cl)c(C(F)(F)F)c2)c1C(=O)N1CCCC1,DRD3,"β-arrestin recruitment, agonist",,90 min,Emax,88%
COc1ccc(C(=O)c2ncnc3cc(OC)c(OC)cc23)cc1,PDE10A,"enzyme activity, inhibitor, FP",,0.1 µM,inhibition,39%
N#CC[C@@]12C[C@@H]1[C@@H](n1cnc3c(NCCCCCc4ccccc4)nc(I)nc31)[C@H](O)[C@@H]2O,SLC6A3,"ligand displacement, radioligand",,10 µM,inhibition,23%
c1ccc(-c2cccc(Cc3ccnc4cc(C5COC5)ccc34)c2)cc1,PDE10A,"enzyme activity, inhibitor, FP",,0.1 µM,inhibition,3%
N#CC[C@@]12C[C@@H]1[C@@H](n1cnc3c(Nc4ccccc4)nc(I)nc31)[C@H](O)[C@@H]2O,SLC6A3,"ligand displacement, radioligand",,10 µM,inhibition,54%
c1ccc2c(Cc3ccc4cn(C5COC5)nc4c3)nccc2c1,PDE10A,"enzyme activity, inhibitor, FP",,0.1 µM,inhibition,0%
Cc1[nH]c(C)c(S(=O)(=O)Nc2ccc(C(F)(F)F)c(Cl)c2)c1C(=O)N1CCC(F)(F)C1,DRD3,"β-arrestin recruitment, agonist",,90 min,Emax,103%
